XBP1 UPR activ: activators of adaptive XBP1 UPR arm, primary screen, cell-based, CHO-XBP1 luciferase reporter, luminescence, uHTS; activation, % at 20 µM; IRE1-XBP1 UPR activation; percent of tunicamycin response, DMSO as zero; AID 463104, 2010; 330,000 compounds, 0.33% hits;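 active means versus positive control, 20 µM dose yields 30% or more activation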;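 further: 100% = tunicamycin at 10 µg/mL and 0% = DMSO only wells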
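Assay system: CHO-XBP1 luciferase reporter cells; Schedule: 6 h treatment, 37 °C; Detection: glow luminescence from Steady-Glo reagent; Benchmarks: high control tunicamycin 10 µg/mL final, low control DMSO vehicle only.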
Dynein transport: inhibitors of GR-EGFP nuclear translocation, primary screen, dynein cargo transport inhibitor project, imaging, high-content, 3617.4 mouse cells | test concentration mostly 20 µM; stimulated with dexamethasone, 1 µM; hits give low values | z-score, hits read low | AID 1381, 2008 | 220,000 compounds, 0.47% hits;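 active means plate z-score of nuclear minus cytoplasmic receptor signal below a set negative limit, without overly bright fluorescence or cell loss, cut at about -3.5 in these data, passing the limit was not always enough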;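 further: z-score of nuclear minus cytoplasmic ring GR-EGFP intensity difference per well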
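Schedule: 48 h induction, then 1 h compound, then 30 min agonist, 37 °C. Buffer or medium: tetracycline-free induction medium containing charcoal-stripped FBS. Reagent: 1.0 µM final dexamethasone stimulus. Evaluation: nuclear versus cytoplasmic GR-EGFP signal, averaged per well. Signal: high-content fluorescence imaging after fixation.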
UPR CHOP act: activators of apoptotic CHOP UPR arm, primary screen, cell-based, CHO-CHOP luciferase reporter, luminescence, uHTS. UPR activation; percent of tunicamycin response over DMSO baseline. activation, % at 10 µM. 330,000 compounds, 0.34% hits. AID 449763, 2010;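 active means at 10 µM dose, activation of 40% or more, normalized to positive control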;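 further: 100% = tunicamycin at 10 µg/mL and 0% = DMSO alone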
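Test system: CHO-CHOP cells, stable luciferase reporter of PERK-eIF2a-CHOP signalling | Quantity: 500 CHO-CHOP cells per well | Buffer or medium: F12 plus 10% serum | Compound dosing: 10 µM single point, 0.5% DMSO | Schedule: 6 h compound treatment, 37 °C | Signal: Luciferase luminescence | Control set: Tunicamycin high control, DMSO low control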
CHOP inhibitor: inhibitors of CHOP promoter induction, primary screen, cell-based, unfolded protein response, luciferase reporter; 220,000 compounds, 3.8% hits; CHO-K1 CHOP-promoter luciferase, tunicamycin-induced, 15-18 h; inhibition, % at 10 µM;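 active means compounds that reduced the stress-induced luciferase reporter signal by more than about 70% of percent inhibition, limit read from the data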;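 further: 0% = tunicamycin plus vehicle and 100% = wells without tunicamycin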
p-CIP stab down: p/CIP-EGFP fusion destabilizers, primary screen, fluorescence, F442A cells; 16 h; 290,000 compounds, 0.01% hits; AID 1984, 2009; Q05BA5; decrease of EGFP signal, % at 10 µM;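 active means EGFP signal decrease of at least 30% at 10 µM or well 3 SD below plate mean, unless failing retest; inactive means the rest, including hits failing retest or dose response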
B2AR ag: beta2AR agonists driving receptor internalization, primary screen, cell-based, FAP fluorogen, flow cytometry; Beta-2 adrenergic receptor (Homo sapiens), P07550; Am2.2-beta2AR cells; response, % (concentration not given with the values); 340,000 compounds, 0.43% hits; AID 504454, 2011;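 active means response above a set limit, near 3 SD of response in nonfluorescent compounds, cut at about 42% in these data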
Target sequence (P07550 whole entry, looked up): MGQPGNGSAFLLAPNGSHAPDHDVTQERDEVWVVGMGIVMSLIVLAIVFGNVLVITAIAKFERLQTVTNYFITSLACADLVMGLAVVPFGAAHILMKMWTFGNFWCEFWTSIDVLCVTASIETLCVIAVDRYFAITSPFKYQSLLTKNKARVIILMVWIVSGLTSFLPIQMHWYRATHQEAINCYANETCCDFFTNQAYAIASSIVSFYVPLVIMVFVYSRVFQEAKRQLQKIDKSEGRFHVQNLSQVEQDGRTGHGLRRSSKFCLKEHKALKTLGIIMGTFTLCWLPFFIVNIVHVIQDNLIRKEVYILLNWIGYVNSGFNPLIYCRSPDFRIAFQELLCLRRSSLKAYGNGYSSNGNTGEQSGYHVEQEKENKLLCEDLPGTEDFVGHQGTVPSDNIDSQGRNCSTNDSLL
Active calls of the source: *. Many of the other results were omitted from the sample, so hits are more common in it than they were.

Screening CCc1ccc(NC(=O)Nc2ccc3c(c2)N(C)C(=O)CS3)cc1 returned XBP1 UPR activ 0, Dynein transport -0.18, UPR CHOP act 0, CHOP inhibitor 75*, p-CIP stab down -16 and B2AR ag 29.
O=C1NC(=Nc2ccccc2)S/C1=C\C=C\c1ccco1 was read as XBP1 UPR activ 0, Dynein transport 0.068, UPR CHOP act 6, CHOP inhibitor 87*, p-CIP stab down -6 and B2AR ag -5.
For CC(=O)c1cc2c(C)c(C(=O)c3ccccc3)oc2cc1O the results were XBP1 UPR activ -3, Dynein transport -0.099, UPR CHOP act -1, CHOP inhibitor 83*, p-CIP stab down -13 and B2AR ag -116.
`CN1C/C(=C/c2cccnc2)C(=O)/C(=C/c2cccnc2)C1` gave Dynein transport -5.9*, CHOP inhibitor 81*, p-CIP stab down -18 and B2AR ag 43*.
COCCNC(=O)c1c(N)n(-c2cccc(C)c2)c2nc3ccccc3nc12 was read as XBP1 UPR activ -1, Dynein transport -0.24, UPR CHOP act 0, CHOP inhibitor 77*, p-CIP stab down 9 and B2AR ag -1.
Nc1nn(S(=O)(=O)c2ccccc2)cc1-c1cccc([N+](=O)[O-])c1 was read as XBP1 UPR activ -1, Dynein transport -1, UPR CHOP act 2, CHOP inhibitor 23, p-CIP stab down 7 and B2AR ag -20.
For O=C(Nc1scc(-c2ccccc2)c1C(=O)O)c1ccccc1F the results were XBP1 UPR activ -2, UPR CHOP act 4, p-CIP stab down -13 and B2AR ag 7.
`CC/C(=N\Nc1ccc([N+](=O)[O-])cc1)c1ccccc1` gave XBP1 UPR activ 2, Dynein transport -0.2, UPR CHOP act 1, CHOP inhibitor 75*, p-CIP stab down 5 and B2AR ag 5.
`Cc1ccc2[nH]c(=O)c(C(c3nnnn3Cc3ccccc3)N3CCc4ccccc43)cc2c1` (stereo unspecified) gave XBP1 UPR activ -3, Dynein transport 0.22, UPR CHOP act 1, CHOP inhibitor 70*, p-CIP stab down -18 and B2AR ag 1.
For Cc1ccc(OCCNC(=O)C(C)SCC(=O)Nc2ccc(F)cc2)cc1 (stereo unspecified) the results were XBP1 UPR activ 2, UPR CHOP act -1 and B2AR ag 3.
Screening COc1ccc(Sc2cc(C(F)(F)F)nc(-c3ccccn3)n2)cc1 returned XBP1 UPR activ -2, Dynein transport 0.57, UPR CHOP act 1, CHOP inhibitor 83*, p-CIP stab down -13 and B2AR ag -14.
For Cc1ccc(Nc2nc(N)c([N+](=O)[O-])c(NCc3ccco3)n2)cc1C the results were XBP1 UPR activ 3, Dynein transport 2, UPR CHOP act 5, CHOP inhibitor 79*, p-CIP stab down 0 and B2AR ag -3.
`N#CCSc1nc2c(cc1C#N)CCCC2` gave XBP1 UPR activ 2, Dynein transport 3.2, UPR CHOP act -1, CHOP inhibitor -15, p-CIP stab down 1 and B2AR ag -9.
CC1(C)CC(=O)C(C=NCC2CCNCC2)=C(O)C1 was read as XBP1 UPR activ 1, Dynein transport 2.3, UPR CHOP act -2, CHOP inhibitor 72*, p-CIP stab down 2 and B2AR ag 1.
Screening Cc1ccc(C)c(NC(=O)CCC(=O)N2CCOc3ccccc32)c1 returned XBP1 UPR activ 2, UPR CHOP act 0, p-CIP stab down -11 and B2AR ag 0.
`OC12CCCCC1C(c1ccc3c(c1)OCO3)N(Cc1ccc(F)cc1)CC2` (stereo unspecified) gave XBP1 UPR activ 0, Dynein transport -0.26, UPR CHOP act -3, CHOP inhibitor 90*, p-CIP stab down 1 and B2AR ag -3.
Clc1ccc(Nc2ncnc3c2cnn3-c2ccccc2)cc1 was read as XBP1 UPR activ 7, Dynein transport -0.0054, UPR CHOP act 6, CHOP inhibitor 21, p-CIP stab down -1 and B2AR ag 3.
For CCCC(=O)O[C@H]1C[C@@H](C)N(C(=O)c2ccccc2)c2ccc(C)cc21 the results were XBP1 UPR activ -1, Dynein transport 0.046, UPR CHOP act 0, CHOP inhibitor 74*, p-CIP stab down -4 and B2AR ag 5.
`CC(=O)Nc1ccc(NC(=O)c2cc(-c3cc(C)cc(C)c3O)n[nH]2)cc1` gave XBP1 UPR activ 0, UPR CHOP act 3, p-CIP stab down -4 and B2AR ag 5.
`CC(=O)Nc1cc(=O)c2cccnc2[nH]1` gave B2AR ag 4.
`COc1ccc(Cc2nc(-c3ccc(Cl)cc3)no2)cc1` gave XBP1 UPR activ 2, Dynein transport -0.062, UPR CHOP act 3, CHOP inhibitor 55, p-CIP stab down 8 and B2AR ag 0.
`CCNc1nc(SCCOc2ccc(Cl)cc2Cl)nc(N(C)C)n1` gave Dynein transport 0.34, CHOP inhibitor 91*, p-CIP stab down 12 and B2AR ag 6.
Screening O=C(c1ccc(Br)o1)N1CCN(c2ccc3nnc(-c4ccccc4)n3n2)CC1 returned XBP1 UPR activ 0, Dynein transport 1.4, UPR CHOP act -2, CHOP inhibitor -11, p-CIP stab down -21 and B2AR ag 13.
For Oc1ccc(Br)cc1-c1cc(-c2ccco2)[nH]n1 the results were XBP1 UPR activ 5, Dynein transport -0.68, UPR CHOP act 0, CHOP inhibitor 80*, p-CIP stab down 8 and B2AR ag 2.
CCOc1cc(CN2CCN(CCOCCO)CC2)ccc1OC was read as XBP1 UPR activ 0, Dynein transport 3.7, UPR CHOP act 1, CHOP inhibitor -4, p-CIP stab down 2 and B2AR ag -2.
Screening Cn1c(N/N=C2\CCCc3ccccc32)nc2c1c(=O)n(Cc1ccc(F)cc1)c(=O)n2C returned Dynein transport -0.34, CHOP inhibitor 83*, p-CIP stab down -13 and B2AR ag 36.
Screening Cc1c(NC(=O)CN2C(=O)NC3(CCC(C)CC3)C2=O)c(=O)n(-c2ccccc2)n1C (stereo unspecified) returned XBP1 UPR activ -3, Dynein transport -0.3, UPR CHOP act 2, CHOP inhibitor -2, p-CIP stab down 78 and B2AR ag -1.
Cc1nc(N2CCCCC2)c(C#N)c(C)c1[N+](=O)[O-] was read as XBP1 UPR activ 6, Dynein transport -0.032, UPR CHOP act 0, CHOP inhibitor 74*, p-CIP stab down -17 and B2AR ag 0.
